Measurements reported in ChEMBL document CHEMBL4007411, “Design, Synthesis, and Biological Evaluation of Coupled Bioactive Scaffolds as Potential Anticancer Agents for Dual Targeting of Dihydrofolate Reductase and Thioredoxin Reductase” (J Med Chem, 2017).
Active and inactive are the calls of the source. The rule behind the calls is not given here.

Key:
[1] = target: T1, Thioredoxin reductase 1, cytoplasmic (Homo sapiens) (UniProt Q16881); assay: Inhibition of thioredoxin reductase in human HCT116 cell lysate using thioredoxin as substrate at 0.001 to 1 uM after 16 hrs by end point insulin assay method
T1 sequence (whole entry): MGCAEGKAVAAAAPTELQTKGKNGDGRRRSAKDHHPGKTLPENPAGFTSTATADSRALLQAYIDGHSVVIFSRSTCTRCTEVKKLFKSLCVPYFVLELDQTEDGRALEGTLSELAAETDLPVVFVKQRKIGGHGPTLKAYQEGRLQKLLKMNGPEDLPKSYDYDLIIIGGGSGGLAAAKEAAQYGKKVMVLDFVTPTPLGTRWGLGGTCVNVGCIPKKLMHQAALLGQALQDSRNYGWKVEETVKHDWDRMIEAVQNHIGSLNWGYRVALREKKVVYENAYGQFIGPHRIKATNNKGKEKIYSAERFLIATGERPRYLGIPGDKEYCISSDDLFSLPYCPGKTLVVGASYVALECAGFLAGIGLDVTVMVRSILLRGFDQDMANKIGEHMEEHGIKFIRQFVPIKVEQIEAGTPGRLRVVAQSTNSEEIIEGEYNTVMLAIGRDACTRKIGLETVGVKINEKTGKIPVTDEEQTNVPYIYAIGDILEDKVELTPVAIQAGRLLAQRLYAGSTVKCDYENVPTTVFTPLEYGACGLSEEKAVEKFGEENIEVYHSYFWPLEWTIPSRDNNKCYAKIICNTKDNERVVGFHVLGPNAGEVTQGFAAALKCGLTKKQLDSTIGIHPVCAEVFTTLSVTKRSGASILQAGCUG

HCT-116 [2] = assay: Antiproliferative activity against human HCT116 cells after 72 hrs by MTT assay; type: functional; conditions: for GI50 / CC50: HCT-116, 72 h; for CC50: read-out: LC50 (the source's name)
How it was run: (§1)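 Cells kept in RPMI 1640 with 10% FBS, penicillin and streptomycin at 37°C and 5% CO2. Seeded at 1.0 x 10^4/well and left to adhere overnight. Serial dilutions made in medium from DMSO stocks. MTT at 400 µg/ml final for 4 h, read at T0 and after 72 h. Formazan dissolved in DMSO:glycine pH 10.5, A550. GI50 and LC50 interpolated from absorbance versus log concentration.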

[3] = target: T2, Thioredoxin reductase 1, cytoplasmic (Rattus norvegicus, UniProt O89049); assay: Inhibition of […] thioredoxin reductase after 60 mins by DTNB reduction assay
T2 sequence (O89049 whole entry): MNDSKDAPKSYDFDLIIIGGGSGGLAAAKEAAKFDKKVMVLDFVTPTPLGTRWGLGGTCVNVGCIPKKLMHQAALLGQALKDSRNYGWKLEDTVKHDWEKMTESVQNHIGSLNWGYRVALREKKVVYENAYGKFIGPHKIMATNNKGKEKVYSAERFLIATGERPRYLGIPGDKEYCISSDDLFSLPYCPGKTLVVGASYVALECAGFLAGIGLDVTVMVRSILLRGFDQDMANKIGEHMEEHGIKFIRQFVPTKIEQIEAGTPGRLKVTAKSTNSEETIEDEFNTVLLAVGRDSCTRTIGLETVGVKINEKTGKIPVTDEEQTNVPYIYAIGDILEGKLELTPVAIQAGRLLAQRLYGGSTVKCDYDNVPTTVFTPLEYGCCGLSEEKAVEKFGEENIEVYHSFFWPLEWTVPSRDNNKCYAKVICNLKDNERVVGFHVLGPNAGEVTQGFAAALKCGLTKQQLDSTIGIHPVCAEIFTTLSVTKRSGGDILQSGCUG
How it was run: (§2)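 Rat liver TrxR at 2.1 units/ml preincubated with a range of test concentrations and 200 µM NADPH in 50 mM Tris-HCl, 1 mM EDTA, pH 7.5, at room temperature for 30 or 60 min. Equal volume of buffer with 5 mM DTNB and 200 µM NADPH then added. A412 followed over 2 min. Activity as % of vehicle Vmax; IC50 from log concentration plot.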

[4] = target: T1, Thioredoxin reductase 1, cytoplasmic (Homo sapiens); assay: Inhibition of thioredoxin reductase in human HCT116 cell lysate using thioredoxin as substrate after 16 hrs by end point insulin assay method
How it was run: (§3)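 HCT116 cells treated 16 h at 0.001 to 1 µM or 40 to 70 µM, then lysed. Stopped with 1 mM DTNB and 240 µM NADPH in 6 M guanidine HCl and Tris pH 8.0, read at A412. Given as % of DMSO-treated cells. Mean of three experiments.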

[5] = target: T3, Dihydrofolate reductase (Homo sapiens) (UniProt P00374); assay: Inhibition of DHFR in human HCT116 cell lysate assessed as reduction in conversion of DHF to THF at 40 to 70 uM after 16 hrs
T3 sequence (whole entry): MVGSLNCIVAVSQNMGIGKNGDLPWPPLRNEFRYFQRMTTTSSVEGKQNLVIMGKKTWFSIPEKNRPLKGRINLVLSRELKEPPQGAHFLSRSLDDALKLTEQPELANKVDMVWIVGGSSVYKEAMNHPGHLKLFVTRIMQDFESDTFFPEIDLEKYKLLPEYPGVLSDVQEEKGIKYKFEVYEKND
How it was run: (§4)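 HCT116 cells treated 16 h at 0.001 to 1 µM or 40 to 70 µM, then lysed. 400 µg lysate protein in PBS with 50 µM DHF and 200 µM NADPH, with matching controls containing 1 µM methotrexate. A340 decrease followed over 15 min at room temperature. MTX-sensitive rate given as % of DMSO-treated cells. Mean of three independent experiments.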

Dihydrofolate reductase = target: T4, Dihydrofolate reductase (Homo sapiens, UniProt P00374); assay: Inhibition of recombinant human DHFR assessed as reduction in conversion of DHF to THF measured every 30 secs for 6 mins by UV-Vis spectrophotometric method
T4 sequence (P00374 whole entry): T3 sequence (whole entry)

MCF7 = assay: Antiproliferative activity against human MCF7 cells after 72 hrs by MTT assay; type: functional; conditions: for GI50 / LC50 (concentration killing 50% of cells present at T0): MCF7, 72 h
How it was run: as §1

[6] = target: T2, Thioredoxin reductase 1, cytoplasmic; assay: Inhibition of […] thioredoxin reductase after 30 mins by DTNB reduction assay
How it was run: as §2

[7] = target: T3, Dihydrofolate reductase (Homo sapiens); assay: Inhibition of DHFR in human HCT116 cell lysate assessed as reduction in conversion of DHF to THF after 16 hrs
How it was run: as §4

[8] = target: T1, Thioredoxin reductase 1, cytoplasmic (Homo sapiens); assay: Inhibition of thioredoxin reductase in human HCT116 cell lysate using thioredoxin as substrate at 40 to 70 uM after 16 hrs by end point insulin assay method
How it was run: as §3

HCT-116 [9] = assay: Effect on thioredoxin reductase protein levels in human HCT116 cell lysate at 40 to 70 uM after 16 hrs by Western blot analysis; type: cell-based; conditions: hct-116, 16 h
How it was run: (§5)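 HCT116 plated at 1.5 x 10^6 per 100 mm plate, grown 48 h, then treated 16 h at 40 to 70 µM. Adherent and floating cells pooled and lysed in Triton X-100 buffer with protease inhibitors. Lysates cleared and protein measured by Bradford. Equal protein run on SDS-PAGE and blotted. DHFR or TrxR detected by ECL, β-actin antibody also used. Three independent experiments.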

HCT-116 [10] = assay: Upregulation of DHFR protein levels in human HCT116 cell lysate at 40 to 70 uM after 16 hrs by Western blot analysis; type: functional, cell-based
How it was run: as §5

Row | IC50 [3] | IC50 [6] | Compound | inhibition [1] | GI50 (HCT-116 [2]) | CC50 (HCT-116 [2]) | IC50 ([3]; read-out: IC50) | inhibition [4] | inhibition [5] | IC50 (Dihydrofolate reductase) | GI50 (MCF7) | LC50 (concentration killing 50% of cells present at T0) (MCF7) | IC50 ([6]; read-out: IC50) | inhibition [7] | growth inhibition (GI) (HCT-116 [2]) | growth inhibition (GI) (MCF7) | inhibition [8] | Activity (HCT-116 [9]) | Activity (HCT-116 [10])
1 |  |  | CC1(C)N=C(N)N=C(N)N1OCCCCOc1cccc(C(=O)/C=C/c2ccccc2)c1 | inactive | 0.051 µM | 30.3 µM | 6.7 µM | Dose-dependent effect | Active | 0.0042 µM | 0.122 µM | 11.3 µM | 11.2 µM | Dose-dependent effect |  |  |  |  | 
2 |  |  | NC1=NC2(CCCC2)N(OCCOc2cccc(C(=O)/C=C/c3ccccc3)c2)C(N)=N1 |  | 0.26 µM | 24.1 µM | 4.6 µM |  |  | 0.0131 µM | 0.77 µM | 16.1 µM | 8 µM |  |  |  |  |  | 
3 |  |  | CC1(C)N=C(N)N=C(N)N1OCCOc1ccc(C(=O)/C=C/c2ccccc2)cc1 |  | 0.572 µM | 50.1 µM | 20.4 µM |  |  | 0.0141 µM | 0.584 µM | 40.1 µM | 43.3 µM |  |  |  |  |  | 
4 |  |  | CC1(C)N=C(N)N=C(N)N1OCCCCOc1cccc(/C=C/C(=O)c2ccccc2)c1 |  | 0.034 µM | 34.7 µM | 3.8 µM |  |  | 0.0048 µM | 0.086 µM | 15.5 µM | 6 µM |  |  |  |  |  | 
5 |  |  | CC1(C)N=C(N)N=C(N)N1OCCCOc1ccc(/C=C/C(=O)c2ccccc2)cc1 |  | 0.035 µM | 39 µM | 25.7 µM |  |  | 0.0064 µM | 0.062 µM | 35.3 µM | 35.9 µM |  |  |  |  |  | 
6 |  |  | CC1(C)N=C(N)N=C(N)N1OCCCCOc1ccc(C(=O)/C=C/c2ccccc2)cc1 |  | 0.039 µM | 24 µM | 27 µM |  |  | 0.0034 µM | 0.087 µM | 14.2 µM | 44.5 µM |  |  |  |  |  | 
7 |  |  | CC1(C)N=C(N)N=C(N)N1OCCCOc1cccc(C(=O)CCc2ccccc2)c1 |  | 0.01 µM | 34.2 µM |  |  |  | 0.0039 µM | 0.036 µM | 25.9 µM |  |  |  |  |  |  | 
8 |  |  | CC1(C)N=C(N)N=C(N)N1OCCOc1ccc(/C=C/C(=O)c2ccccc2)cc1 |  | 0.706 µM | 81.9 µM | 21.1 µM |  |  | 0.0534 µM | 0.512 µM | 47.7 µM | 29.8 µM |  |  |  |  |  | 
9 |  |  | CC1(C)N=C(N)N=C(N)N1OCCOc1cccc(/C=C/C(=O)c2ccccc2)c1 |  | 0.145 µM | 52.2 µM | 4 µM |  |  | 0.0592 µM | 0.623 µM | 38.8 µM | 5.7 µM |  |  |  |  |  | 
10 | Not Active | Not Active | O=C(Cc1ccccc1)Cc1ccccc1 |  |  |  |  |  |  |  |  |  |  |  | inactive | inactive |  |  | 
11 |  |  | CN(Cc1cnc2nc(N)nc(N)c2n1)c1ccc(C(=O)N[C@@H](CCC(=O)O)C(=O)O)cc1 [METHOTREXATE] |  | 0.015 µM | > 100 µM |  |  |  |  | 0.024 µM |  |  |  |  |  |  |  | 
12 |  |  | CC1(C)N=C(N)N=C(N)N1OCCCCOc1ccc(/C=C/C(=O)c2ccccc2)cc1 |  | 0.026 µM | 42.9 µM | 21.1 µM |  |  | 0.004 µM | 0.141 µM | 14.8 µM | 31.6 µM |  |  |  |  |  | 
13 |  |  | CC1(C)N=C(N)N=C(N)N1OCCOc1cccc(C(=O)/C=C/c2ccccc2)c1 |  | 0.17 µM | 49.9 µM | 6.9 µM |  |  | 0.0356 µM | 0.719 µM | 40.7 µM | 10.8 µM |  |  |  |  |  | 
14 |  |  | CC1(C)N=C(N)N=C(N)N1OCCCOc1ccc(C(=O)/C=C/c2ccccc2)cc1 |  | 0.016 µM | 55.2 µM | 32.4 µM |  |  | 0.0092 µM | 0.085 µM | 34 µM | 49 µM |  |  |  |  |  | 
15 |  |  | CC1(C)N=C(N)N=C(N)N1OCCCOc1cccc(/C=C/C(=O)c2ccccc2)c1 |  | 0.011 µM | 48.2 µM | 2.8 µM |  |  | 0.0032 µM | 0.013 µM | 29.8 µM | 4.1 µM |  |  |  |  |  | 
16 |  |  | NC1=NC2(CCCC2)N(OCCCOc2ccccc2)C(N)=N1 | inactive | 0.021 µM | > 100 µM |  |  |  | 0.0199 µM | 0.077 µM | 90.8 µM |  | Dose-dependent effect |  |  | inactive |  | 
17 |  |  | Cl.NC1=NC2(CCCC2)N(OCCCCOc2cccc(C(=O)/C=C/c3ccccc3)c2)C(N)=N1 | inactive | 0.116 µM | 13.5 µM | 5.9 µM | Dose-dependent effect | Active | 0.0026 µM | 0.127 µM | 9.7 µM | 9.2 µM | Dose-dependent effect |  |  |  | Non-Toxic | Active
18 |  |  | CC1(C)N=C(N)N=C(N)N1OCCCOc1cccc(C(=O)/C=C/c2ccccc2)c1 | inactive | 0.011 µM | 42.7 µM | 8.2 µM | Dose-dependent effect | Active | 0.009 µM | 0.076 µM | 20.2 µM | 10.8 µM | Dose-dependent effect |  |  |  |  | 
19 |  |  | CC1(C)N=C(N)N=C(N)N1OCCCOc1ccccc1 | inactive | 0.036 µM | > 100 µM |  |  |  | 0.0053 µM | 0.107 µM | > 100 µM |  | Dose-dependent effect |  |  | inactive |  | 
